Bioassay records as filed in PubChem.
A selection: hits, their analogues and other compounds. The true share with any hit is near 3.1%.
HCV core dimer: HCV core protein dimerization inhibition; TR-FRET GST/Flag-core106 dimerization, 1536-well; actives 0.33% (n = 300,000); inhibition, % at 5 µM;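 active means inhibition above the mean of all tested compounds plus 3 SD, set per screening campaign, cut at about 45% in these data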
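Material: Tagged HCV core106 pair (GST and Flag) | Amount: GST-core106 13.5 nM, Flag-core106 17 nM | Medium: KF-containing HEPES buffer, pH 7.45, DTT, CHAPS, BSA | Reagent: Eu donor and XL665 acceptor anti-tag antibodies | Schedule: 4 h at 22.5 °C | Technique: Time-resolved FRET, ex 340 nm, em 617 and 671 nm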
PP1 inh: blocks human PP1-alpha phosphatase, a PP5 counter-screen. P62136. purified PP1alpha, OMFP fluorescence. inhibition, % at 6.7 µM. actives 0.9% (n = 320,000). AID 2235;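 active means inhibition above the mean inhibition of all tested compounds plus 3 SD, computed separately for each screening campaign, cut at about 15% in these data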
Fh CTSL1 inh: counter-screen for PFM18AAP inhibitors: inhibitors of F. hepatica cathepsin L1; recombinant F. hepatica cathepsin L1, Z-Leu-Arg-MCA fluorescence; inhibition, % at 5.96 µM; actives 0.49% (n = 300,000);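 active means inhibition above the mean of all tested compounds plus 3 SD, set per screening campaign, cut at about 17% in these data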;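 further: 0% = plate median of test compound wells and 100% = 1 µM Z-Phe-Ala-diazomethylketone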
Myeloid diff 2: promotes myeloid progenitor differentiation; actives 1% (n = 360,000); ER-HoxA9 myeloid progenitors, lysozyme-GFP differentiation, flow cytometry; calls only at 10 µM; AID 624256;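 active means normalized GFP-positive differentiation at or above the plate's own cutoff, the solvent-only control mean plus 3 SD; inconclusive means no clear call, values can overlap the other calls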;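 further: cells exposed to compound for four days before flow analysis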
PP5 inh: blocks human protein phosphatase 5 activity | P53041 | purified PP5c, OMFP substrate fluorescence | inhibition, % at 6.7 µM | actives 0.18% (n = 320,000) | AID 1987;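 active means inhibition above the campaign's mean inhibition across all tested compounds plus 3 SD, cut at about 9.5% in these data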;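 further: 0% = DMSO only and 100% = 100 µM cantharidin control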
Target sequence (P53041 whole entry, looked up): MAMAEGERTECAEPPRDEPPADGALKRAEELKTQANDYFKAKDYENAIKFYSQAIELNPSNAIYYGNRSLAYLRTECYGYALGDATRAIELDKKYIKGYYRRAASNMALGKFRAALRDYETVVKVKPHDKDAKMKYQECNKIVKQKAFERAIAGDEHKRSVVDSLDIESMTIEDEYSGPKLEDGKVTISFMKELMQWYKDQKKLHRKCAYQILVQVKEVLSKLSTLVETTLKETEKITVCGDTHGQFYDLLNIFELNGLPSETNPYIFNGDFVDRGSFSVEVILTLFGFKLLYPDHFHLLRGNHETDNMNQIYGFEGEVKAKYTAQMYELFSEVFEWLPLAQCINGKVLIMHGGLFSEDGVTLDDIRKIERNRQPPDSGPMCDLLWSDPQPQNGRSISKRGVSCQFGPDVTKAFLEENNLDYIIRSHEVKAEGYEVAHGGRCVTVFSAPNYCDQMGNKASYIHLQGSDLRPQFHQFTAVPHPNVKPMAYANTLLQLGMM
NadD inh: NadD (S. aureus) enzyme inhibition. AID 602399. purified NadD enzyme, colorimetric absorbance read-out. actives 0.78% (n = 360,000). inhibition, % at 20 µM; in the data active means inhibition above about 26%
* marks the source's active call; other numbers are inactive results; i = inactive; ? = inconclusive; nt = not tested or not shown; + = active, no number; ! = a repeat was not active.

SMILES	HCV core dimer	PP1 inh	Fh CTSL1 inh	Myeloid diff 2	PP5 inh	NadD inh
COc1ccc(CNc2cc(C)nc3ncnn23)c(OC)c1	2	-2	1	+	-3	1
COc1cc(C(=O)NCC(=O)Nc2ccc(F)c(F)c2)ccc1OCC(=O)N1CCOCC1	-1	0	20*	i	-2	4
COc1ccc(NS(=O)(=O)c2cc(NC(=O)C3CC3)ccc2N2CCCCC2)cc1	15	1	-4	+	1	8
COc1ccc(C(=O)Nc2ccccc2C(N)=O)cc1	-3	1	0	i	1	-5
CC(Sc1ccc(S(=O)(=O)N2CCN(C)CC2)cn1)C(=O)NC1CCCCC1 (stereo not given)	nt	-2	nt	i	2	-1
Cc1cccc(-n2c(C)c(-c3ccccc3)[nH]c2=S)c1	-6	4	-5	+	0	7
Brc1ccc(C=Nc2ccc(Nc3ccccc3)cc2)s1	-28	5	-7	+	0	6
CC(NC(=O)c1ccc([N+](=O)[O-])o1)C12CC3CC(CC(C3)C1)C2 (stereo not given)	-5	-12	0	+	-4	1
NC(=S)N/N=C/c1cccc(/C=N/NC(N)=S)c1	-4	3	18*	i	2	20
CC(=O)N1CCN(C(=O)c2ccccc2NS(=O)(=O)c2ccc(F)cc2)CC1	nt	-1	nt	i	-2	-1
C#CCOC(=O)CCCNc1ccc([N+](=O)[O-])cc1[N+](=O)[O-]	48*	1	6	i	1	-2
Cc1ccc(S(=O)(=O)c2cn(C)c3cc(N4CCN(C)CC4)c(F)cc3c2=O)c(C)c1	-2	0	5	i	0	-7
COc1ccccc1CNC(=O)COC(=O)c1cc(C)nc2ccccc12	nt	nt	nt	i	nt	-3
CCC(C)Sc1nc2c(c(=O)[nH]1)C(c1cccs1)C1=C(CCCC1=O)N2 (stereo not given)	57*	5	-3	i	1	9
Cc1ccc(C(=O)Nc2ccc(C(=O)N/N=C/c3ccncc3)cc2)cc1	9	16*	-2	nt	-1	nt
COc1cccc(-c2nc(CS(=O)(=O)CC(=O)NCCCN3CC(C)CC(C)C3)c(C)o2)c1 (stereo not given)	-21	-1	19*	?	2	-7
COc1ccc(N2CCN(C(=O)c3cc(C)on3)CC2)cc1	-5	-3	4	i	1	-3
O=C(O)CCN1C(=O)/C(=C\c2cccc(OCc3ccccc3)c2)SC1=S	21	-5	0	?	0	7
CCN(CC)c1ccc(/C=C(/C#N)c2nc3ccc(C)cc3[nH]2)c(OC(C)C)c1	12	1	5	+	0	15
CC(C)C[C@H]1CN=C(Nc2ccccc2)N1CCCC1CCCC1	-1	-3	3	i	0	-1
Cc1ccc(NC(=O)CN2C(=O)S/C(=C\c3cc(Cl)c(OCC(=O)O)c(Cl)c3)C2=O)cc1	21	-2	4	i	0	28*
C#Cc1ccc([C@@H]2C=C(C(=O)N3CCOCC3)O[C@H](OCCCCO)C2)cc1	3	-2	1	+	5	0
CC(CNC(=O)COC(=O)c1ccco1)c1ccccc1 (stereo not given)	nt	-4	nt	i	-4	-5
Nc1ncnc2c1ncn2[C@@H]1O[C@H](CNCC#Cc2ccccc2)[C@@H](O)[C@H]1O	nt	nt	nt	+	nt	1
O=C(Nc1ccccc1N1CCN(C(=O)c2ccc(Cl)cc2)CC1)c1ccc(Br)cc1	14	16*	2	i	2	25
SMILES	HCV core dimer	PP1 inh	Fh CTSL1 inh	Myeloid diff 2	PP5 inh	NadD inh
O=C(N/N=C/C=C/c1ccco1)/C(=C/c1ccccc1)NC(=O)c1ccccc1	47*	6	5	i	-1	30
Cc1cc(C)n2nc(CC(=O)NNC(=O)c3ccc(N(C)C)cc3)nc2n1	3	-3	36*	i	-1	-6
COc1ccc(OC)c(S(=O)(=O)CC(O)COc2ccccc2Cl)c1 (stereo not given)	-21	0	-4	i	2	-5
COc1ccc(OCCN2CCC(C(=O)NC(c3ccc(F)cc3)c3ccc4ccccc4n3)CC2)cc1 (stereo not given)	nt	nt	nt	i	nt	1
Cc1ccc(-c2nc3c4ccccc4ccn3c2CC2CCCCC2)cc1	nt	nt	nt	i	nt	23
COc1cccc(C(=O)N2CCC[C@H]2C(=O)N2CCC[C@H]2C(=O)N(C)Cc2ccccc2)c1	nt	nt	nt	i	nt	-3
COCCn1c(SCC(=O)Nc2c(C)n(C)n(-c3ccccc3)c2=O)nc2ccccc2c1=O	nt	-3	nt	i	2	8
CC1CCC2(CC1)NC(=O)N(NC(=O)CCl)C2=O (stereo not given)	-2	-3	17*	i	2	-3
CC(NC(=O)c1ccccc1)C(=O)NC1CCCc2ccccc21 (stereo not given)	nt	nt	nt	i	nt	-4
C/C=C/C=C/C(=O)Nc1cccc(C2=NOC3(C2)C[C@H](C(N)=O)N(C(=O)CC(c2ccccc2)c2ccccc2)C3)c1 (stereo not given in full)	48*	9	3	nt	1	nt
O=C(CCn1ccc2cc(S(=O)(=O)N3CCCC3)ccc21)NCCc1ccccc1	6	-7	0	+	0	-7
Cc1cc(OCCOCCN(C)CCO)cc(C)c1Cl	0	-4	-3	i	-2	-2
O=C(NC1CCCC1)c1cccc2c1C(=O)c1ccc(/C=C/c3ccccc3)cc1S2(=O)=O	nt	-1	nt	i	1	25
CC(=O)c1cccc(S(=O)(=O)N2CCN(c3nc4cc(C)cc(C)c4cc3C#N)CC2)c1	70*	3	8	i	-1	25
Cc1c(CCC(=O)O)c(=O)oc2cc3occ(-c4ccc(F)cc4)c3cc12	17	4	4	i	-1	1
CCC(C)Sc1cccc(-c2nc3cc(C)ccn3c2NC2CCCCC2)c1 (stereo not given)	nt	nt	nt	+!	nt	8
CCOc1ccc(CNc2ccc(N3CCN(Cc4ccccc4)CC3)cc2)cc1	-6	9	2	i	4	-7
C/C(=N\NC(=O)c1ccc(CSc2cccc3cccnc23)cc1)C1CCCCC1	-1	3	-6	+	1	5
Cc1ccc(N2CCN(C(=O)c3[nH]c(C(F)(F)F)nc3-c3ccccc3)CC2)cc1	nt	nt	nt	i	nt	3
CN(C)c1ccc(/C=C/C=C2/SC(=S)N(c3ccccc3)C2=O)cc1	44	5	2	nt	3	43*
Cc1ccc2c(C)nc(Nc3nc(CSc4nnc(C)s4)cc(=O)[nH]3)nc2c1	2	0	1	i	0	-1
CCCc1cc(Nc2cccc(OCC)c2)n2ncnc2n1	0	-3	5	i	1	-8
